# Only some compounds are listed: those with a hit (about 3% of all), similar ones and a draw of the others.
# MC4R antag cAMP – blocks human MC4R cAMP signaling | inhibition, % at 6.5 µM | 360,000 tested, 0.48% active | P32245 | AID 540295 | MC4R-expressing cells, MTII-stimulated cAMP, LANCE TR-FRET;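 active = inhibition above its plate's cutoff, the mean of tested wells on that plate plus 3 SD, cut at about 29% in these data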
#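 Material: U2OS-MC4R stable cell line | Reagent: Melanotan II challenge after compound preincubation | Doses: One concentration, 6.5 µM nominal | Incubation: 30-min compound preincubation, 1-h Melanotan II challenge, 1-h detection, room temperature | Signal: TR-FRET cAMP assay | Replicates: One well per compound, no replicates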
# B2AR ag – agonists of human beta-2 adrenergic receptor inducing internalization. 340,000 tested, 0.43% active. Am2.2-beta2AR cells, FAP receptor internalization, flow cytometry. P07550. response, % (concentration not given with the values). AID 504454;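 active = response above a set limit, near 3 SD of response in nonfluorescent compounds, cut at about 42% in these data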
# ABHD5 PLIN5 PPI – blocks binding of human ABHD5 to perilipin-5; Q00G26+Q8WTS1; Split G. princeps luciferase complementation, luminescence, 4 h; inhibition, % at 4 µM; 360,000 tested, 0.78% active; AID 602281;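 active = inhibition above the mean inhibition across every tested compound plus 3 SD, cut at about 22% in these data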
# PfG6PD inh – PfG6PD (Plasmodium falciparum) enzyme inhibition; inhibition, % at 20 µM; 350,000 tested, 0.78% active; PfGluPho enzyme, NADPH resazurin-diaphorase fluorescence; AID 504690;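 active = inhibition reaching at least a set limit at 20 µM in the primary screen, cut at about 59% in these data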
# MC4R barr agon – human MC4R agonism via beta-arrestin. P32245. U2OS MC4R beta-arrestin complementation, luminescence; percent of melanotan II response, DMSO zero. activation, % at 8.9 µM. 360,000 tested, 0.98% active. AID 540308;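 active = activation above a per-plate cutoff, the mean activation of sample wells on that plate plus 3 SD, cut at about 8% in these data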
# MC4R barr ag – human MC4R beta-arrestin agonism confirmation | AID 602192 | 2,400 tested, 31% active | U2OS MC4R beta-arrestin recruitment, luminescence; scaled DMSO 0%, Melanotan II 100% | activation, % at 8.9 µM | shares compounds with MC4R barr agon;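 active = mean activation across replicates above the hit cutoff set in the earlier primary screen, cut at about 8% in these data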
# MOR DOR agonist – activates mu-delta opioid heterodimer, MC4R agonist counter-screen; shares compounds with MC4R barr agon; U2OS PathHunter beta-arrestin, beta-gal luminescence; percent of deltorphin B response, DMSO zero; activation, % at 9.2 µM; 2,400 tested, 5.8% active; AID 602194;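 active = mean activation across replicates exceeds the hit threshold derived in the earlier primary screen, cut at about 18% in these data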
# Target sequence (P35372 whole entry, looked up): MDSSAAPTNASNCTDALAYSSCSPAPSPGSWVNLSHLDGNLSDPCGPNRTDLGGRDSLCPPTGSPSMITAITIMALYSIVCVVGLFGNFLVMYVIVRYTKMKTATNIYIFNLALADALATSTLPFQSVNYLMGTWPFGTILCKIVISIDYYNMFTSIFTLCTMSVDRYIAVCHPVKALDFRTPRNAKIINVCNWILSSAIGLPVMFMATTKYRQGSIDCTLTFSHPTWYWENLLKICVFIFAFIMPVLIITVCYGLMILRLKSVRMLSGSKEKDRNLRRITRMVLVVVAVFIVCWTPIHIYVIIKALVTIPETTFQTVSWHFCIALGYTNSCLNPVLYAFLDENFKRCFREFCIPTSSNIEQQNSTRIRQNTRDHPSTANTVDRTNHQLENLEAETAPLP
# Target sequence (P41143 whole entry, looked up): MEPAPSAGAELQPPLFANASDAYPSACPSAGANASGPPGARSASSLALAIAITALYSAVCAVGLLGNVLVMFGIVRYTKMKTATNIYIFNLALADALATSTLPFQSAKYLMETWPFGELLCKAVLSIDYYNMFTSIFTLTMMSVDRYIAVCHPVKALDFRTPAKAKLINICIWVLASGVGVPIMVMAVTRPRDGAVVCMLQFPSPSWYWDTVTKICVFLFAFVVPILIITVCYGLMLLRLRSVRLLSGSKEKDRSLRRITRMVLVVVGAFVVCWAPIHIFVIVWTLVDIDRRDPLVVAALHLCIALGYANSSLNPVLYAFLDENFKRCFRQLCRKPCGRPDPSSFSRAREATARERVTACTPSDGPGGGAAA
# Numbers stand for hits; - = inactive; . = no result given.
SMILES,MC4R antag cAMP,B2AR ag,ABHD5 PLIN5 PPI,PfG6PD inh,MC4R barr agon,MC4R barr ag,MOR DOR agonist
O=c1[nH]nc(SCc2nnc(-c3cccc(Cl)c3)o2)n1C1CCCCC1,-,-,-,-,-,.,.
NC(=O)COC(=O)CNC(=O)c1cc(Cl)cc([N+](=O)[O-])c1,-,-,-,-,-,.,.
NC(Cc1ccc(C(F)(F)F)cc1)c1csc(Nc2ccc(C(=O)c3ccccc3)cc2)n1 (configuration not stated),-,.,-,.,13,14,-
CCOc1ccc(NC(=NCc2ccc3c(c2)OCO3)SC2CC(=O)N(c3ccccc3)C2=O)cc1 (configuration not stated),-,-,-,-,18.1,-,-
O=C(/C=C/c1ccc(OCCCF)cc1)NCc1ccc(Cl)cc1,-,-,-,-,15,-,-
COc1ccc(S(=O)(=O)N2CCOCC2)cc1NC(=O)c1cccs1,-,-,-,-,-,.,.
COc1ccc(-c2noc(N3CCC(C(=O)Nc4ccc(OC)c(OC)c4)CC3)n2)cc1,-,-,-,-,13,-,-
CC(C)COc1ccc(C(=O)Nc2ccc(NC(=O)c3ccco3)c(Cl)c2)cc1,-,-,-,-,40.4,23.6,28.0
O=C(COC(=O)/C=C/c1ccc([N+](=O)[O-])cc1)NC(c1ccccc1)c1ccccc1,-,-,-,-,11.5,-,-
C=CCOc1ccc(/C=C/C(=O)OCC(=O)NCC2CCCCC2)cc1,-,-,-,-,12.1,-,-
CSc1nc2nccc(-c3ccc(-c4ccccc4)cc3)n2n1,-,-,-,-,10.7,-,-
COc1ccc(NC(=O)Cc2c(SC)c3ccccc3n2Cc2ccccc2)cc1,-,-,-,-,24,-,-
CC(C)(C)c1cc(C(=O)Nc2ccc(F)cc2)n(Cc2ccc(F)cc2)n1,-,-,-,-,9.6,-,-
CC1CCc2c(sc3ncn4c(SCC(=O)NCc5ccco5)nnc4c23)C1 (configuration not stated),-,-,-,-,10,9.9,-
CCc1ccc(NCc2cc3c(C)nn(-c4ccccc4)c3[nH]c2=O)cc1,-,-,-,-,-,.,.
CCO[C@@H]1OC(C(=O)N2CCOCC2)=C[C@H](c2ccccc2)[C@H]1CCCO,-,-,-,-,-,.,.
C/C(=N/NC(=O)c1cccs1)c1ccc(NC(=O)COc2ccc(Cl)cc2)cc1,-,-,-,-,12,13,-
O=S(=O)(c1cccnc1)N1CCn2cccc2C1c1ccccc1F (configuration not stated),-,-,-,-,-,.,.
COc1ccc(-c2cc(C(=O)N(C)CC(=O)Nc3cccc(F)c3)c3ccccc3n2)cc1,-,-,-,-,-,.,.
COc1ccccc1NC(=O)COC(=O)c1ccc2c(c1)OCCO2,-,-,-,-,19,-,-
CC(=O)/C=C/n1c(=S)oc2ccccc21,.,.,.,-,.,.,.
Cc1ccc(-c2csc(N(C)C(=O)c3c(C)nn(-c4ccccc4)c3Cl)n2)cc1,-,-,-,-,15.7,-,-
Cc1cc(C)cc(-n2nnnc2SCC(=O)Nc2nc(-c3ccc(Cl)cc3)cs2)c1,-,-,-,-,26.6,-,-
Cc1cccc(NC(=O)/C(C#N)=C\c2ccc(C(=O)O)cc2)c1,-,-,-,-,-,.,.
N#Cc1ccsc1NC(=O)COC(=O)c1ccc2ccccc2c1,-,-,-,-,17,-,-
SMILES,MC4R antag cAMP,B2AR ag,ABHD5 PLIN5 PPI,PfG6PD inh,MC4R barr agon,MC4R barr ag,MOR DOR agonist
Cc1ccc(NC(=O)c2cc(C(C)(C)C)nn2Cc2ccccc2)cc1,-,-,-,-,-,.,.
Cc1cccc(NC(=O)c2cccc3c2C(=O)c2ccccc2-3)c1,-,-,-,-,33,8.3,-
Cc1cccc(C)c1NC(=O)C1(C)CSCC(=O)N1C1CCN(Cc2ccccc2)CC1 (configuration not stated),.,.,-,.,.,.,.
COc1ccc(/C=N/Nc2ccc(C(F)(F)F)cc2[N+](=O)[O-])cc1O,-,-,-,-,20.3,-,-
CCOC(=O)c1c(CSc2ccc(CC)cc2)oc2ccc(O)c(CN(C)C)c12,-,-,-,-,20,15,-
O=C(C1=C[C@H](C2CC2)C[C@H](OCCCCO)O1)N1CCOCC1,-,-,-,-,-,.,.
O=C(CSc1ncn(-c2ccccc2)n1)Nc1nc(-c2ccccc2)cs1,-,-,-,-,-,.,.
Cc1noc(C)c1S(=O)(=O)Nc1ccc2c(c1)C(=O)N([C@H](C)CO)C[C@H](C)[C@H](CN(C)S(=O)(=O)c1ccc(Cl)cc1)OCCCC[C@@H](C)O2,.,.,-,.,.,.,.
CSc1nc(=O)n2cc(C)ccc2n1,-,-,-,-,-,.,.
CC(=O)c1nn(-c2cccc(C)c2)cc1C(=O)c1cccc(Br)c1,-,-,-,-,12,-,-
Cc1ccc[n+](CC(=O)Nc2cc(C(F)(F)F)ccc2Cl)c1,-,-,-,-,-,.,.
N#Cc1c(N)nc(-c2ccccc2)nc1-c1ccccc1,-,-,-,-,12.7,-,-
COc1ccc(NC(=O)Cn2cc(S(=O)(=O)Cc3ccccc3)c3ccccc32)c(OC)c1,-,-,-,-,-,.,.
O=[N+]([O-])c1cc(/C=N/O)ccc1SCc1ccccc1Cl,-,-,-,-,18.5,-,-
CCN(CC)c1ccc(NC(=O)COc2ccccc2C#N)cc1S(=O)(=O)Nc1ccc(OC)cc1,-,-,-,-,-,.,.
CCCc1ccc(C(O)c2ncc(-c3ccc(OC)cc3)[nH]2)cc1 (configuration not stated),-,.,-,.,-,.,.
Cc1cc(Nc2ccc(F)c(F)c2)nc(-c2ccccc2O)n1,-,-,-,-,14,-,-
COCCn1nnnc1C(c1cccs1)N1CCN(c2nc3ccccc3s2)CC1 (configuration not stated),-,-,-,-,-,.,.
Cc1cc(C)cc(NC(=O)CN2CCC(NC(=O)c3cccc(F)c3)CC2)c1,-,-,-,-,-,.,.
O=C(CSc1ccccc1)Nc1nccs1,-,-,-,-,-,.,.
COc1ccc2sc(-c3ccc(N(C)C)cc3)c(C#CC(C)(C)O)c2c1,-,-,-,-,-,.,.
CS(=O)(=O)c1ccc(-c2cc(NC=O)c3ncc(-c4ccc(F)cc4)n3c2)cc1,-,.,-,.,11.3,-,-
Cc1ccc(NC(=O)Cn2c(/C=C/c3ccccc3)nc3ccccc32)cc1C,-,-,-,-,17.0,-,.
Cc1cc(=O)oc2cc(OCC3CC(c4ccc(Cl)cc4)=NO3)ccc12 (configuration not stated),-,-,-,-,-,.,.
COc1ccc(-c2cc(C(F)F)n3ncc(C(=O)Nc4cccc(S(=O)(=O)N5CCOCC5)c4)c3n2)cc1,-,-,-,-,-,.,.
O=C(c1ccccc1)C1CCN(C(=O)C2CCC(=O)N(Cc3ccccc3F)C2)CC1 (configuration not stated),-,-,-,-,-,.,.
CC(C)(C)c1ccc(S(=O)(=O)/N=C2\C=C(NS(=O)(=O)c3ccccc3)C(=O)c3ccccc32)cc1,-,-,-,-,-,.,.

# Screens from PubChem BioAssay.
